In publication PMC4823774 (Bioorganic & medicinal chemistry letters, 2016):
pEC50: −log10 of the molar value.

What was measured:
human mGlu1 = human mGlu1 (Homo sapiens, UniProt Q13255); assay: Calcium mobilization mGlu1 PAM assay; format: cell-based
In short: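 Tetracycline-inducible human mGlu1 T-REx-293 cells, induced overnight at 80,000 cells/well with 50 ng/mL tetracycline. Loaded with 1.15 μM Fluo-4 AM in HBSS/20 mM HEPES/2.5 mM probenecid, 45 min, 37 °C. Half-log dilutions or DMSO preincubated 2.5 min, then EC20 glutamate for 1 min. ECmax glutamate on vehicle wells. Peak minus pre-agonist basal fluorescence; concentration-response curve fitting.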

[1] = Human liver microsome stability and intrinsic clearance; format: in vitro ADME; conditions: for stability in human liver microsomes: in words
[2] = Rat liver microsome stability and intrinsic clearance; format: in vitro ADME; conditions: for stability in rat liver microsomes: in words
[3] = Rat brain homogenate binding; format: in vitro ADME
CNS penetration = conditions: in vivo
[4] = Clearance in in vitro DMPK assays, species not stated; format: in vitro ADME
Human plasma stability = format: in vitro ADME
Rat plasma stability = format: in vitro ADME
CYP = CYP profile; format: in vitro ADME

Sequence of human mGlu1 (Q13255 19-1194): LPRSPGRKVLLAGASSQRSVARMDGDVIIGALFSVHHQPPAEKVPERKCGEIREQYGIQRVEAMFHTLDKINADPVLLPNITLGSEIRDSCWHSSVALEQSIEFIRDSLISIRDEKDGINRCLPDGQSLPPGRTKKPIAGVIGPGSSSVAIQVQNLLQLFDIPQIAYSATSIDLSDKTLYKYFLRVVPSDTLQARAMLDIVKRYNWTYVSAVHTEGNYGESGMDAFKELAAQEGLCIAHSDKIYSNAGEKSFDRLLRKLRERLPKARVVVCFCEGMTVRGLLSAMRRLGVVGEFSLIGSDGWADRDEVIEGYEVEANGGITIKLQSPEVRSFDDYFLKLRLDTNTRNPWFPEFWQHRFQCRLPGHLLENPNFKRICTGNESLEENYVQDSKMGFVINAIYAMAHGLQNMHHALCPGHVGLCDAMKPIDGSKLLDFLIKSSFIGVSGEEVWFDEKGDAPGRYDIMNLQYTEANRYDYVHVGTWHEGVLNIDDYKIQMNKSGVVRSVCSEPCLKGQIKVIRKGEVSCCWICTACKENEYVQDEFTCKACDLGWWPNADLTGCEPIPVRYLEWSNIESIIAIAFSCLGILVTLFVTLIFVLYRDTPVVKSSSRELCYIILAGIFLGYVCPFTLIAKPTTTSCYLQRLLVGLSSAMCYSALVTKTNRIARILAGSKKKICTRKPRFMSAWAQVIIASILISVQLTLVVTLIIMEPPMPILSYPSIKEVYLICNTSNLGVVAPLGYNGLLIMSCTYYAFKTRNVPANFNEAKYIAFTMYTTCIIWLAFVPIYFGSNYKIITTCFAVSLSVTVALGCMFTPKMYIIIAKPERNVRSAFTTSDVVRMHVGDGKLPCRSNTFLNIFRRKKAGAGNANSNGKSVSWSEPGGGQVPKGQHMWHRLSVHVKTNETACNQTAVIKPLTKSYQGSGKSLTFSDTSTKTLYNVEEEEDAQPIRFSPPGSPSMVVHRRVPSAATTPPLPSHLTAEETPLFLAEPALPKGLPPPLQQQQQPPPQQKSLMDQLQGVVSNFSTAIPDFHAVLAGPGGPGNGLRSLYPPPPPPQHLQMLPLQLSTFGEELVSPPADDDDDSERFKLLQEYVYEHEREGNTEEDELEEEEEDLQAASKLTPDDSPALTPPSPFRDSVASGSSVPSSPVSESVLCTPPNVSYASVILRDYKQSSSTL

Cc1ccoc1C(=O)Nc1ccc(N2C(=O)Cc3ccccc32)c(Cl)c1 [20g]
mGlu1 PAM activity (in words) (human mGlu1): inactive

Cc1cccnc1C(=O)Nc1ccc(N2Cc3c(Cl)cccc3C2=O)c(Cl)c1 [22k]
pEC50 (human mGlu1): ~6.00

Cc1ccoc1C(=O)Nc1ccc(N2Cc3c(Cl)cccc3C2=O)c(Cl)c1 [21a, N-(3-chloro-4-(4-chloro-1-oxoisoindolin-2-yl)phenyl)-3-methylfuran-2-carboxamide]
mGlu1 pEC50 (±SEM) (human mGlu1; calcium mobilization, n=3 in triplicate, tables): 6.75±0.07
stability in human liver microsomes [1]: hydrolytically stable
CLhep predicted ([1]; liver microsomes): 0.512 L/h/kg
stability in rat liver microsomes [2]: hydrolytically stable
CLhep predicted ([2]; liver microsomes): 3.25 L/h/kg
CLp (In vivo rat PK): 0.666 L/h/kg
brain homogenate binding [3]: > 99%

Cc1ccoc1C(=O)Nc1ccc(N2Cc3ccccc3C2)c(Cl)c1 [20f]
mGlu1 PAM activity (in words) (human mGlu1): active

Cc1ccoc1C(=O)Nc1ccc(N2C(=O)[C@H]3CCCC[C@H]3C2=O)c(Cl)c1 [20a]
mGlu1 PAM activity (in words) (human mGlu1): inactive

Cc1ccoc1C(=O)Nc1ccc(N2Cc3c(Cl)cccc3C2=O)cc1F [22h]
pEC50 (human mGlu1): ~6.00

Cc1ccoc1C(=O)Nc1ccc(NC(=O)c2ccccc2C(=O)O)c(Cl)c1 [20c]
CNS penetration (in words) (CNS penetration): not CNS penetrant

Cc1ccoc1C(=O)Nc1ccc(N2CCc3ccccc32)c(Cl)c1 [20h]
mGlu1 PAM activity (in words) (human mGlu1): active

Cc1ccoc1C(=O)Nc1ccc(N2Cc3ccccc3C2=O)c(Cl)c1 [20e]
mGlu1 PAM activity (in words) (human mGlu1): active
stability in human liver microsomes [1]: complete stability
stability in rat liver microsomes [2]: complete stability

Cc1ccoc1C(=O)Nc1ccc(N2C(=O)CCc3ccccc32)c(Cl)c1 [compound 19]
clearance (in words) [4]: supprahepatic
stability in human plasma (Human plasma stability): stable
stability in rat plasma (Rat plasma stability): stable

Cc1ccoc1C(=O)Nc1ccc(N2C(=O)[C@@H]3CCCC[C@H]3C2=O)c(Cl)c1 [20b]
mGlu1 PAM activity (in words) (human mGlu1): inactive

Cc1ccoc1C(=O)Nc1ccc(N2C(=O)Cc3ccccc3C2=O)c(Cl)c1 [compound 17]
stability in human plasma (Human plasma stability): unstable
stability in rat plasma (Rat plasma stability): unstable
CYP profile (in words) (CYP): clean CYP profile
